Reference: PMC3445631 (Bioorganic & medicinal chemistry letters, 2012)

Experiments:
[1] = biological target: mCB2 receptor (Mus musculus, UniProt P47936); assay: Photolabeling of mCB2; assay type: binding; conditions: HEK293 cell membranes expressing mCB2, photoactivated
Method in brief: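 Compound-free membranes were run in parallel as control. Incubated 30 min at 37°C, then UV-irradiated at 365 nm for 1 h on ice. Washed with 1% BSA TME, then plain TME. Followed by [3H]CP-55940 saturation binding.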

[2] = biological target: hCB2 (Homo sapiens, UniProt P34972); assay: Photolabeling of hCB2; assay type: binding
Chain of hCB2 (P34972 whole entry): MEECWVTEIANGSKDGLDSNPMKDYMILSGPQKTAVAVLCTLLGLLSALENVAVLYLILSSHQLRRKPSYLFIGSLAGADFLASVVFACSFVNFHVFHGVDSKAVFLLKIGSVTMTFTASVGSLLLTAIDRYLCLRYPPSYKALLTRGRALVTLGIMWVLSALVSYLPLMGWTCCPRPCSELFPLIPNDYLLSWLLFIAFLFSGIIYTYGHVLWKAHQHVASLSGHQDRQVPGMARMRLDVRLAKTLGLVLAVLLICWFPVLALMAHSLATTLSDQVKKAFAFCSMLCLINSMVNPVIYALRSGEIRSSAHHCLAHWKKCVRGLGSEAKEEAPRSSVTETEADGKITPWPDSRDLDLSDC

Chain of mCB2 receptor (P47936 whole entry): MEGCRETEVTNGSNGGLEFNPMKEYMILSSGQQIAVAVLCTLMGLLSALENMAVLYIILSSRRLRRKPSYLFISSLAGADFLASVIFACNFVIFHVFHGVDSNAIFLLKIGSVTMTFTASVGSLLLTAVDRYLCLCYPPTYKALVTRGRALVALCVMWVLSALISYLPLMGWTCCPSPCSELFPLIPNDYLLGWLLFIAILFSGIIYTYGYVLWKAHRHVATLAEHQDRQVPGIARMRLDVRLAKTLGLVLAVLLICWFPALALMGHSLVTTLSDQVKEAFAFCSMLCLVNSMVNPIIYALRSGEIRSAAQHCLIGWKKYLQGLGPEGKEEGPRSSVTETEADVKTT

Row | Compound | ability to photolabel the mCB2 receptor [1] | extent of labeling of hCB2 [2] [%]
1 | CC1(C)Oc2cc(C(=O)c3cccc(C(F)(F)F)c3)cc(O)c2[C@@H]2C[C@H](O)CC[C@H]21 [Compound 49] | also labeled, however, less effectively | 30
2 | CC1(C)Oc2cc(C(=O)c3c[nH]c4ccccc34)cc(O)c2[C@@H]2C[C@H](O)CC[C@H]21 [Compound 50] | failed to label mCB2 | 
